Assay results reported in ChEMBL document CHEMBL4321880 (J Med Chem, 2020).

How the values were obtained:
ASPC1 [1] = assay: Increase in CYP3A4 expression in CRISPR/Cas9-mediated CYP3A5 knock-out and doxycycline-induced CYP3A4 overexpressing human AsPC1 cells at 1 uM after 24 hrs by Western blot analysis; format: ADME, cell-based; conditions: aspc1, 24 h
Method in brief: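 Overexpression was induced with 100 ng/mL doxycycline. […] Blots were probed with anti-CYP3A4 K03 (also detects CYP3A5) and β-actin, with infrared dye secondaries. Bands were normalized to actin across triplicate gels, with DMSO set as 1.0.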

Cytochrome P450 3A4 [2] = biological target: T1, Cytochrome P450 3A4 (Homo sapiens, UniProt P08684); assay: Binding affinity to His-tagged CYP3A4 (unknown origin) expressed in Escherichia coli DH5alpha assessed as retention of axial water ligand with ligand free LS with no new HS formation by EPR spectroscopy; format: ADME; conditions: buffer
Method in brief: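 Continuous-wave X-band EPR of the purified recombinant ligand-free enzyme and of its ligand complex. Ferric heme spin state (LS vs HS) assigned from g-values.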

ASPC1 [3] = assay: Cytotoxicity against CRISPR/Cas9-mediated CYP3A5 knock-out and lentiviral pLVX-TRE3G-ZsGreen1-CYP3A4 transduced human AsPC1 cells overexpressing CYP3A4 assessed as cell growth; format: ADME, cell-based
Method in brief: (§1)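 Cells seeded at 10,000/well. Dox-inducible lines were induced with 100 ng/mL doxycycline, then treated 24 h later with compound at 16 two-fold dilutions (0.0003–10 μM) plus 5 μM midazolam, in 0.66% DMSO final, for 24 h. Phase-contrast confluence imaging followed. Values were normalized to six 0.66% DMSO replicates and fitted with a three-parameter log(inhibitor) vs response curve.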

Cytochrome P450 3A4 [4] = biological target: T1, Cytochrome P450 3A4; assay: Inhibition of CYP3A4 in CRISPR/Cas9-mediated CYP3A5 knock-out and doxycycline-induced CYP3A4 overexpressing human AsPC1 cells assessed as decrease in 1-hydroxymidazolam formation using midazolam as substrate pretreated with doxycycline for 24 hrs followed by incubation with compound for 24 hrs by LC-MS/MS analysis; format: ADME, cell-based
Method in brief: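 AsPC-1 CYP3A5−/− cells with Dox-inducible CYP3A4, 10,000 cells/well, induced with 100 ng/mL doxycycline. Quenched with acetonitrile containing warfarin internal standard. 1-Hydroxymidazolam measured by LC-MS/MS and normalized to DMSO control (100%).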

Cytochrome P450 3A5 [5] = biological target: T2, Cytochrome P450 3A5 (Homo sapiens, UniProt P20815); assay: Binding affinity to His-tagged CYP3A5 (unknown origin) expressed in Escherichia coli DH5alpha assessed as five-coordinate HS ferric heme iron state formation with displacement of distal water ligand by EPR spectroscopy
Method in brief: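 Continuous-wave X-band EPR of purified recombinant enzyme, alone and in complex with ligand. Spectra were compared against the ligand-free form.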

Cytochrome P450 3A5 [6] = biological target: T2, Cytochrome P450 3A5; assay: Binding affinity to heme in His-tagged CYP3A5 (unknown origin) expressed in Escherichia coli DH5alpha assessed as formation of five-coordinate ferric heme iron by measuring type 1 Soret shift from 417 nm (low spin) to 395 nm (high spin) by UV-vis spectrophotometric titration analysis
Method in brief: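 Purified recombinant His-tagged CYP3A5 titrated with successive ligand additions until heme absorbance stopped changing. The ligand-free spectrum was subtracted to give difference spectra. Peak-minus-trough values were plotted against ligand concentration and fitted to a binding equation for Kd. Wavelength pairs: ΔA 386–418 nm for the type I shift; ΔA 432–410 nm for the type II shift.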

CYP3A5 [7] = biological target: T3, CYP3A5 (Homo sapiens, UniProt P20815); assay: Inhibition of human recombinant CYP3A5 expressed in supersomes assessed as decrease in formation of D-luciferin at 1.89 uM using luciferin-IPA as substrate incubated for 10 mins in presence of NADPH by P450-Glo luminescence assay relative to control; conditions: probe luciferin-IPA
ASPC1 [8] = assay: Cytotoxicity against wild type human AsPC1 cells assessed as cell growth; format: cell-based; method in brief: as §1
ASPC1 [9] = assay: Cytotoxicity against CRISPR/Cas9-mediated CYP3A5 knock-out and doxycycline-induced CYP3A5 overexpressing human AsPC1 cells assessed as cell growth; format: ADME, cell-based; method in brief: as §1
ASPC1 [10] = assay: Cytotoxicity against CRISPR/Cas9-mediated CYP3A5 knock-out and doxycycline-induced CYP3A4 overexpressing human AsPC1 cells assessed as cell growth; format: ADME, cell-based; method in brief: as §1
Cytochrome P450 2C19 = Cytochrome P450 2C19 (Homo sapiens, UniProt P33261); assay: Inhibition of CYP2C19 in human liver microsomes assessed as formation of 4-hydroxymephenytoin at 1.85 uM using mephenytoin as substrate incubated for 60 mins in presence of NADPH by LC-MS/MS analysis; format: ADME; conditions: 1 h
Method in brief: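 Pooled human liver microsomes with 2 mM NADPH in 100 mM KPO4 pH 7.4, 5 mM MgCl2, 37 °C, technical triplicate, final DMSO 0.2%. Probe (substrate, level, protein, time): 1A2 tacrine 5 μM, 0.2 mg/mL, 10 min; 2B6 bupropion 100 μM, 0.25 mg/mL, 10 min; 2C8 amodiaquine 5 μM, 0.25 mg/mL, 10 min; 2C9 tolbutamide 100 μM, 0.5 mg/mL, 15 min; 2C19 mephenytoin 100 μM, 0.25 mg/mL, 60 min; 2D6 dextromethorphan 5 μM, 0.5 mg/mL, 10 min; 3A4 midazolam 2.5 μM or testosterone 50 μM, 0.25 mg/mL, 10 min. Methanol quench, metabolites measured by LC-MS/MS.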

CYP3A5 [11] = biological target: T3, CYP3A5; assay: Inhibition of human recombinant CYP3A5 expressed in supersomes assessed as decrease in formation of D-luciferin using luciferin-IPA as substrate incubated for 10 mins in presence of NADPH by P450-Glo luminescence assay; conditions: probe luciferin-IPA
ASPC1 [12] = assay: Cytotoxicity against CRISPR/Cas9-mediated CYP3A5 knock-out human AsPC1 cells assessed as cell growth; format: ADME, cell-based; method in brief: as §1

T1 sequence (P08684 whole entry): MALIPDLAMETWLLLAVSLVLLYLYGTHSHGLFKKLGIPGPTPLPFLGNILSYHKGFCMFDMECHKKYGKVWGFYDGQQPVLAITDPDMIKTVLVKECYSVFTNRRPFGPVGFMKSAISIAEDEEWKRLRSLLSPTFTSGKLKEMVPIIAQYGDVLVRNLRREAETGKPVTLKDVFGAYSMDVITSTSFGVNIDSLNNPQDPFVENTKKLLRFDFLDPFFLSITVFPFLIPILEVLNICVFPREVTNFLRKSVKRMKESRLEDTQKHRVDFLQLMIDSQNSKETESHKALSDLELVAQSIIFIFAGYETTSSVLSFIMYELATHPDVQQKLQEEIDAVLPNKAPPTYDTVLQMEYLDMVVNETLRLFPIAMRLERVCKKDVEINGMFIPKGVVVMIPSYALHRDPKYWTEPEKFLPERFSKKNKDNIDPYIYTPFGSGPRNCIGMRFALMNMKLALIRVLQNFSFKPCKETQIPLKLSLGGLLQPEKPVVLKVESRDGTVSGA
T2 sequence (P20815 whole entry): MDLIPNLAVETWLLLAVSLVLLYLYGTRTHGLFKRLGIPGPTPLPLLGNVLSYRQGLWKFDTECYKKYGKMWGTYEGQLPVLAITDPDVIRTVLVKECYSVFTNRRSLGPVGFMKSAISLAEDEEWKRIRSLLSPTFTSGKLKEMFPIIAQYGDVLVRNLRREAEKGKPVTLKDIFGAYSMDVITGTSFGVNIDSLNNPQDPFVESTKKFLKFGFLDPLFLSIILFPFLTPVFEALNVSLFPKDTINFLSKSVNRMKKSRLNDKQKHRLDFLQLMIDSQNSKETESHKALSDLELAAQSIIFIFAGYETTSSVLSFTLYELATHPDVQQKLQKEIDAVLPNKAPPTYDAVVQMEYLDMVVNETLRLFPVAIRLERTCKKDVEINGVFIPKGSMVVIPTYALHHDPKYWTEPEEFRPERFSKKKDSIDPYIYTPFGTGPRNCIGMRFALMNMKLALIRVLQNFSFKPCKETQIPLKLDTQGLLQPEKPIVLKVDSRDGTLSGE
T3 sequence (P20815 whole entry): as above
Chain of Cytochrome P450 2C19 (P33261 whole entry): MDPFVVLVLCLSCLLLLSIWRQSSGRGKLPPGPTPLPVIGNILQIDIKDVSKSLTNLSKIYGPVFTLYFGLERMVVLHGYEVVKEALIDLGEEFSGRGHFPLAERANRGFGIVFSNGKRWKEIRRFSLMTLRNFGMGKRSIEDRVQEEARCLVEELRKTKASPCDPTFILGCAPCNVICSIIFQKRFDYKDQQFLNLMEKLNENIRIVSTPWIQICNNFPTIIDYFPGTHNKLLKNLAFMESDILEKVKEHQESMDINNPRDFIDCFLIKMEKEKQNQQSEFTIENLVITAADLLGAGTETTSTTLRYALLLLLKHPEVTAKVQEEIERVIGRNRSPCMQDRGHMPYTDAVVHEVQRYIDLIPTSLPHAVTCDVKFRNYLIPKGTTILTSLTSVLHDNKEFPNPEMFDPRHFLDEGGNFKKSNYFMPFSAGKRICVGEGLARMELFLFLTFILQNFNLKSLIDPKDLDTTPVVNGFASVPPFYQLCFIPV

SMILES: CCC(=O)O[C@]1(C(=O)CCl)[C@@H](C)C[C@H]2[C@@H]3CCC4=CC(=O)C=C[C@]4(C)[C@@]3(F)[C@@H](O)C[C@@]21C [CLOBETASOL PROPIONATE]
- Activity (ASPC1 [1]): Not Active
- Activity (Cytochrome P450 3A4 [2]): Not Active
- Activity (ASPC1 [3]): Non-Toxic
- IC50 (Cytochrome P450 3A4 [4]): Not Active
- Activity (Cytochrome P450 3A5 [5]): Active
- Activity (Cytochrome P450 3A5 [6]): Active
- inhibition at 10 min, 1.89 µM (CYP3A5 [7]): 90%
- Activity (ASPC1 [8]): Non-Toxic
- Activity (ASPC1 [9]): Non-Toxic
- Activity (ASPC1 [10]): Non-Toxic
- inhibition (INH) (Cytochrome P450 2C19): Not Active
- IC90 at 10 min (CYP3A5 [11]): 1800 nM
- Activity (ASPC1 [12]): Non-Toxic
